Test results taken from PMC3612139 (Bioorganic chemistry, 2013).

Test system: HL-60 promyelocytes
Test: HL-60 differentiation
Format: cell-based
Details: Homo sapiens, HL-60, read-out: HL-60 differentiation EC50
In short: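 Differentiation of HL-60 promyelocytes to monocytes, scored as the percentage of cells reducing nitro blue tetrazolium. EC50 taken from dose–response curves as the concentration giving 50% maturation. Ratio is the average of test compound EC50 over 1α,25-(OH)2D3 EC50. Run in duplicate on at least two occasions.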

C=C1/C(=C\C=C2/CCC[C@]3(C)[C@@H]([C@H](C)CCCC(C)(C)O)CC[C@@H]23)C[C@@H](O)C[C@@H]1O [Compound 1, 1α,25-Dihydroxyvitamin D3]
EC50: 2 nM
